Source: ChEMBL document CHEMBL3044755, “5-Methyl-1,2,3-thiadiazoles synthesized via ugi reaction and their fungicidal and antiviral activities” (J Agric Food Chem, 2010)

Assays:
Assay type in all cases: functional
Fusarium graminearum = experiment: Fungicidal activity against Fusarium graminearum at 50 ug/ml by growth inhibition method; conditions: read-out: GI
Summary of the method: (§1)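 Mycelial growth inhibition on potato dextrose agar. The panel covered Alternaria solani, Botrytis cinerea, Cercospora arachidicola, C. beticola, Colletotrichum lagenarium, Fusarium oxysporum, Gibberella zeae, Puccinia triticina, Phytophthora infestans, Physalospora piricola, Pellicularia sasakii and Rhizoctonia solani.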

Cercospora beticola = experiment: Fungicidal activity against Cercospora beticola at 50 ug/ml by growth inhibition method; conditions: read-out: GI; summary of the method: as §1
Puccinia triticina = experiment: Fungicidal activity against Puccinia triticina at 50 ug/ml by growth inhibition method; conditions: read-out: GI; summary of the method: as §1
Rhizoctonia solani = experiment: Fungicidal activity against Rhizoctonia solani at 50 ug/ml by growth inhibition method; conditions: read-out: GI; summary of the method: as §1
[1] = system: Botryosphaeria berengeriana; experiment: Fungicidal activity against Botryosphaeria berengeriana at 50 ug/ml by growth inhibition method; conditions: read-out: GI; summary of the method: as §1
Mycosphaerella arachidis = experiment: Fungicidal activity against Mycosphaerella arachidis at 50 ug/ml by growth inhibition method; conditions: read-out: GI; summary of the method: as §1
Tobacco mosaic virus [2] = experiment: In vitro antiviral activity against Tobacco mosaic virus (TMV) infected tobacco leaves at 100 ug/ml
Phytophthora infestans = experiment: Fungicidal activity against Phytophthora infestans at 50 ug/ml by growth inhibition method; conditions: read-out: GI; summary of the method: as §1
Colletotrichum lagenaria = experiment: Fungicidal activity against Colletotrichum lagenaria at 50 ug/ml by growth inhibition method; conditions: read-out: GI; summary of the method: as §1
Tobacco mosaic virus [3] = experiment: In vitro antiviral activity against Tobacco mosaic virus (TMV) infected tobacco leaves at 500 ug/ml
Alternaria solani = experiment: Fungicidal activity against Alternaria solani at 50 ug/ml by growth inhibition method; conditions: read-out: GI; summary of the method: as §1
Thanatephorus cucumeris = experiment: Fungicidal activity against Thanatephorus cucumeris at 50 ug/ml by growth inhibition method; conditions: read-out: GI; summary of the method: as §1
Fusarium oxysporum = experiment: Fungicidal activity against Fusarium oxysporum at 50 ug/ml by growth inhibition method; conditions: read-out: GI; summary of the method: as §1
Botrytis cinerea = experiment: Fungicidal activity against Botryotinia fuckeliana at 50 ug/ml by growth inhibition method; conditions: read-out: GI; summary of the method: as §1

Row | SMILES | inhibition of growth at 50 µg/mL (Fusarium graminearum) | inhibition of growth at 50 µg/mL (Cercospora beticola) | inhibition of growth at 50 µg/mL (Puccinia triticina) | inhibition of growth at 50 µg/mL (Rhizoctonia solani) | inhibition of growth at 50 µg/mL [1] | inhibition of growth at 50 µg/mL (Mycosphaerella arachidis) | inhibition at 100 µg/mL (Tobacco mosaic virus [2]) | inhibition of growth at 50 µg/mL (Phytophthora infestans) | inhibition of growth at 50 µg/mL (Colletotrichum lagenaria) | inhibition at 500 µg/mL (Tobacco mosaic virus [3]) | inhibition of growth at 50 µg/mL (Alternaria solani) | inhibition of growth at 50 µg/mL (Thanatephorus cucumeris) | inhibition of growth at 50 µg/mL (Fusarium oxysporum) | inhibition of growth at 50 µg/mL (Botrytis cinerea)
1 | Cc1ccc(N(C(=O)c2nnsc2C)C(C(=O)NC(C)C)c2cccc([N+](=O)[O-])c2)cc1F (stereo not drawn) | 45% | 25% | 14% | 15% | 0% | 27% | 4% | 13% | 29% | 14% | 13% | 0% |  | 
2 | Cc1ccc(N(C(=O)c2nnsc2C)C(C(=O)NC(C)C)c2ccccc2[N+](=O)[O-])cc1F (stereo not drawn) | 27% | 25% | 0% | 2% | 19% | 0% | 11% | 0% | 14% | 24% | 0% | 39% |  | 
3 | Cc1ccc(N(C(=O)c2nnsc2C)C(C(=O)NC(C)C)c2ccc(Cl)cc2)cc1F (stereo not drawn) | 0% | 13% | 0% | 15% | 0% | 0% | 20% | 38% | 14% | 12% | 38% | 28% |  | 
4 | Cc1ccc(N(C(=O)c2nnsc2C)C(C(=O)NC(C)C)c2cccc(Cl)c2)cc1F (stereo not drawn) | 0% | 13% | 0% | 22% | 0% | 0% | 32% | 0% | 0% | 66% | 0% | 4% |  | 
5 | Cc1ccc(N(C(=O)c2nnsc2C)C(C(=O)NC(C)C)c2ccccc2Cl)cc1F (stereo not drawn) | 0% | 0% | 0% | 0% | 0% | 0% | 23% | 25% | 14% | 17% | 0% | 0% |  | 
6 | Cc1ccc(N(C(=O)c2nnsc2C)C(C(=O)NC(C)C)c2ccc(F)cc2)cc1F (stereo not drawn) | 27% | 25% | 0% | 22% | 0% | 0% | 18% | 0% | 0% | 51% | 0% | 0% |  | 
7 | Cc1ccc(N(C(=O)c2nnsc2C)C(C(=O)NC(C)C)c2cccc([N+](=O)[O-])c2)cc1Cl (stereo not drawn) | 33% | 46% |  |  | 45% | 9% | 28% | 26% | 10% | 34% | 33% | 52% | 12% | 78%
8 | Cc1ccc(N(C(=O)c2nnsc2C)C(C(=O)NC(C)C)c2cccc(F)c2)cc1Cl (stereo not drawn) | 23% | 33% |  |  | 38% | 21% | 34% | 18% | 10% | 18% | 42% | 69% | 19% | 78%
9 | Cc1ccc(N(C(=O)c2nnsc2C)C(C(=O)NC(C)C)c2ccccc2F)cc1Cl (stereo not drawn) | 37% | 25% |  |  | 33% | 21% | 32% | 15% | 10% | 34% | 40% | 67% | 21% | 73%
